Bioassay records (PubChem BioAssay)
LANA-nucl inh: inhibitors of KSHV LANA binding to nucleosomes | FITC-LANA1-23 / chicken nucleosome fluorescence polarization; hits give low values | z-score (test concentration not listed) | 0.3% of 51,000 active;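 active = both repeat wells score below -2 in polarization z-score versus plate sample wells, excluding overly bright wells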
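test system = FITC-LANA peptide and chicken nucleosomes | amount = 240 nM purified chicken nucleosomes (480 nM peptide binding sites), final | reagent = 50 nM FITC-LANA1-23 probe | medium = TEN-BT buffer, pH 7.5 | doses = single compound addition by pin transfer, 100 nL per well | timing = 10–45 min, room temperature | detection = fluorescence polarization | repeats = duplicate plates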
BasE inh: BasE siderophore biosynthesis inhibition | purified BasE, fluorescence polarization binding displacement | AID 485350 | inhibition, % (test concentration not listed) | 0.1% of 84,000 active; in the data active = inhibition above about 25%, passing the limit was not always enough
Each line names hits and unclear results; the compound was inactive in the other large screens; ! = a repeat was not active. This is a sample that favours compounds with a hit; in the whole collection about 0.3% have one here.

Cc1ccnc(SCC(=O)c2cccs2)n1	BasE inh 60.5 (no result: LANA-nucl inh)
N#C/C(=C/c1ccc(-c2ccc(S(N)(=O)=O)cc2)o1)C(=O)Nc1cc(Cl)ccc1Cl	LANA-nucl inh -5.68
O=c1[nH]c2ccccc2n1CN1CCC(c2nc3ccccc3s2)CC1	none (no result: LANA-nucl inh)
O=C(Cc1nc2ccccc2s1)c1ccc(O)cc1O	none (no result: LANA-nucl inh)
Cc1cc(O)c(Cc2c(O)cc(C)n(C)c2=O)c(=O)n1C	LANA-nucl inh -2.35
O=C(Nc1ccccc1)N(Cc1nc(-c2ccccc2)no1)C1CCCCC1	LANA-nucl inh -2.13
Cc1ccc(N2C(=O)c3cccc4c(N5CCN(C)CC5)ccc(c34)C2=O)c2cccnc12	LANA-nucl inh -2.79, BasE inh 26.6
O=C(CN1C(=O)C2CC=CCC2C1=O)Nc1ccc2c(c1)CCC2 (configuration not stated)	none (no result: LANA-nucl inh)
CCOC(=O)C1=C(Nc2ccc(OC)cc2)OCC1=O	LANA-nucl inh -2.13
O=C(/C=C/c1ccccc1)Nc1ccc(O)cc1	none (no result: LANA-nucl inh)
O=C(O)CCC(C(=O)O)N1C(=O)/C(=C/C=C/c2ccco2)SC1=S (configuration not stated)	LANA-nucl inh -2.17
Cc1occc1-c1nnc(SCC(=O)NCc2ccc3c(c2)OCO3)n1CC(C)C	none
CCOC(=O)c1cc2c(=O)n3ccccc3nc2n(CC2CCCO2)c1=NC(C)=O (configuration not stated)	none
CC(C)(C)C1=C(C#N)C(c2ccc(Cl)cc2)CC(=O)N1 (configuration not stated)	none (no result: BasE inh)
O=c1[nH]nc2c3c(cccc13)-c1ccccc1-2	none
COC(=O)c1c(C)[nH]c(C(=O)C(C)N2CCc3ccccc3C2)c1C (configuration not stated)	none (no result: LANA-nucl inh)
CCNc1cc(NCC)c2noc3c2c1C(=O)c1ccccc1-3	none
COc1ccc(-c2csc(/C(C#N)=C(\O)CSc3nccn3C)n2)cc1OC	BasE inh 30.9 (no result: LANA-nucl inh)
Cc1ccc(C)c(OCCn2cc(/C=C3\C(=N)N4N=C(S(C)(=O)=O)SC4=NC3=O)c3ccccc32)c1	none
O=C(O)Cc1nonc1NCn1nnc2ccccc21	BasE inh 39.9
CC1=CC(=O)C=C(C)C1=NS(=O)(=O)c1ccccc1	BasE inh 25.8 (no result: LANA-nucl inh)
CC(=O)N1CCC(C(=O)NCc2ccc(-c3cccs3)cc2)CC1	none (no result: BasE inh)
Cc1ccc2[nH]c3c(c2c1)CCC/C3=N/O	none
CC1(C)NC(=O)C(C#N)=C(SCc2ccccc2)S1	BasE inh 37.8
COC(=O)c1cc(-c2ccc(C)cc2)no1	none
O=C(O)CCn1cc(/C=N\NC(=O)c2ccncc2)c(-c2ccccc2)n1	none
O=C(O)C1=C(Nc2ccccc2)OCC1=O	none (no result: LANA-nucl inh)
Cc1cc(O)cc(=O)n1C	none
CC1(C)CC(=O)c2cc(C#N)c(SCc3ccccc3)nc2C1	none (no result: LANA-nucl inh)
CCOC(=O)c1ccc(-c2ccc(/C=C(\C#N)C(=O)NCc3cccs3)o2)cc1	none
CCCCC/C=C\C/C=C\CCCCCCCC(=O)O[C@@H](CO)COC(=O)CCCCCCCCCCCCCCCCC	none
C=CCNC(=O)c1ccc2c(c1)NC(=O)C(C)N2 (configuration not stated)	none
Clc1ccc2c(c1)NNc1nncn1-2	none
Cc1nc2ccccc2c(=O)n1/N=C/c1ccc2c(c1)OCO2	none (no result: LANA-nucl inh)
NC(=O)Cn1cnc2ccccc21	none
O=C(O)c1cc(-c2ccc(O)c(O)c2)nc2n[nH]c(-c3ccc(F)cc3)c12	BasE inh 41.5
CS(=O)(=O)c1ncc2c(n1)c(=O)c(C#N)c1[nH]c3ccccc3c(=O)n12	none (no result: LANA-nucl inh)
COc1cc(/C=N/NC(=O)c2ccccc2-n2cccc2)ccc1O	none (no result: LANA-nucl inh)
O=C(O)c1ccccc1C(=O)NCc1ccc(N2CCCC2=O)cc1	none
O=C1/C(=C\C=C\c2ccco2)SC(=S)N1NS(=O)(=O)c1ccccc1	BasE inh 40.5
CCCn1c(SCC(=O)Nc2ccccc2C(F)(F)F)nnc1-c1ccoc1C	none
O=C(Nc1cccc(-c2nn[nH]n2)c1)c1ccc(Br)o1	LANA-nucl inh -2.14
COc1cccc2c1C(=O)c1c(O)c3c(c(O)c1C2=O)C[C@@](O)(C(C)=O)C[C@@H]3OC1CC(N)C(O)C(C)O1 (some centres not stated)	LANA-nucl inh -6.03
CCOC(=O)c1scnc1C	none
COCCn1c(SCC(=O)NCc2ccc3c(c2)OCO3)nnc1-c1c[nH]c2ccccc12	LANA-nucl inh -2.16
Cn1c(=O)c2c(SCC(=O)Nc3ccccc3C(F)(F)F)ccnc2n(C)c1=O	LANA-nucl inh -2.13
COc1cccc2c(=O)c(NC(=O)N3CCC(CO)CC3)c[nH]c12	none
CCCc1cc(=O)[nH]c(SCC(=O)c2ccc3c(c2)CCN3S(=O)(=O)CC)n1	none (no result: LANA-nucl inh)
CC(=O)NC(NC(C)=O)C(C)(C)Cc1ccccc1	none
N#C/C(=C\c1ccco1)C(N)=S	none (no result: LANA-nucl inh)
O=C(Cc1ccccc1)Nn1cnc2c(cnn2-c2ccccc2)c1=O	none
CCn1c(O)c(C=Nc2ccccc2)oc1=S	none (no result: LANA-nucl inh)
Cc1ccc(C)n1-c1ccsc1C(=O)O	LANA-nucl inh -3.69
Cc1cc(NCCNc2ccccc2)c2ccc3ccccc3c2n1	none (no result: LANA-nucl inh)
O=C1c2cccc3c(N4CCCCC4)ccc(c23)C(=O)N1c1ccccn1	LANA-nucl inh -6.18
CCn1c(=O)cc(OCC(=O)O)c2ccccc21	none
Cc1cccc(N2C(=O)c3cccc4c(N5CCNCC5)ccc(c34)C2=O)c1	none
O=C(Cn1cnc2ccccc21)OCc1ccc(Br)cc1	BasE inh 26.7 (no result: LANA-nucl inh)
CCOC(=O)c1ccccc1NC(=O)/C(C#N)=C/c1ccc(-c2ccc(Cl)cc2)o1	LANA-nucl inh -4.28
N#Cc1ccccc1Cn1cc(C=C2C(=O)NC(=O)NC2=O)c2ccccc21	LANA-nucl inh -3.63
CC1=CC(C)=NC2Nc3c(C)cc(C)cc3C(=N)C12 (configuration not stated)	LANA-nucl inh -2.24
CCCC(C)C(=O)Nc1ccc(-c2nc3ccccc3o2)cc1 (configuration not stated)	LANA-nucl inh -2.25
O=C(O)CC12CC3CC(C1)CC(CC(=O)O)(C3)C2	none (no result: LANA-nucl inh)
CCn1c(CN(C)C(C)=O)nc2ccccc21	none
Cc1cc(=O)[nH]c(SCC(=O)c2cccs2)n1	none (no result: LANA-nucl inh)
N#C/C(=C\c1ccc(-c2cc(C(F)(F)F)ccc2Cl)o1)C(=O)O	none (no result: LANA-nucl inh)
O=c1cc(-c2ccc(O)c(O)c2)oc2cc(O)cc(O)c12	none
Cc1cc(-n2c(C)cc(CNC3CCN(Cc4ccccc4)C3)c2C)no1 (configuration not stated)	none (no result: LANA-nucl inh)
Fc1ccc(-c2nc3n(n2)Cc2ccccc2-3)cc1	none
CC1CC(C)CN(CCN)C1 (configuration not stated)	none
C=CCN1C(=O)CC(N2CCOCC2)C1=O (configuration not stated)	none
O=C(O)C1Nc2c(I)cccc2C2C=CCC12 (configuration not stated)	BasE inh 46.6
COc1cc(C(=O)CSc2nccc(C)n2)cc(OC)c1OC	none (no result: LANA-nucl inh)
N#C/C(=C\c1ccc(N2CCCC2)o1)c1ccccc1	LANA-nucl inh -5.41
CCN1CCCC1CNC(=S)Nc1cccc(C)c1 (configuration not stated)	none (no result: LANA-nucl inh)
CCOc1ccccc1OC(C)C(=O)NC(C)(C#N)C(C)C (configuration not stated)	none (no result: LANA-nucl inh)
CCOC(=O)c1cc(-c2ccc(N(CC)CC)cc2)no1	LANA-nucl inh -4.77
CC(C)(C)c1ccc(NC(=O)N2CCOCC2)cc1	none (no result: LANA-nucl inh)
COc1ccc(N(CC(=O)Nc2cc(C)on2)S(=O)(=O)/C=C/c2ccccc2)cc1	none (no result: LANA-nucl inh)
COCCNC(=O)c1cc(Br)cs1	none
